Experimental data collected from several papers.
Lines come from different studies, so protocols differ.
Target: Tyrosine-protein kinase receptor TYRO3 (TYRO3, Homo sapiens, UniProt Q06418)
One construct used (Q06418 41-890): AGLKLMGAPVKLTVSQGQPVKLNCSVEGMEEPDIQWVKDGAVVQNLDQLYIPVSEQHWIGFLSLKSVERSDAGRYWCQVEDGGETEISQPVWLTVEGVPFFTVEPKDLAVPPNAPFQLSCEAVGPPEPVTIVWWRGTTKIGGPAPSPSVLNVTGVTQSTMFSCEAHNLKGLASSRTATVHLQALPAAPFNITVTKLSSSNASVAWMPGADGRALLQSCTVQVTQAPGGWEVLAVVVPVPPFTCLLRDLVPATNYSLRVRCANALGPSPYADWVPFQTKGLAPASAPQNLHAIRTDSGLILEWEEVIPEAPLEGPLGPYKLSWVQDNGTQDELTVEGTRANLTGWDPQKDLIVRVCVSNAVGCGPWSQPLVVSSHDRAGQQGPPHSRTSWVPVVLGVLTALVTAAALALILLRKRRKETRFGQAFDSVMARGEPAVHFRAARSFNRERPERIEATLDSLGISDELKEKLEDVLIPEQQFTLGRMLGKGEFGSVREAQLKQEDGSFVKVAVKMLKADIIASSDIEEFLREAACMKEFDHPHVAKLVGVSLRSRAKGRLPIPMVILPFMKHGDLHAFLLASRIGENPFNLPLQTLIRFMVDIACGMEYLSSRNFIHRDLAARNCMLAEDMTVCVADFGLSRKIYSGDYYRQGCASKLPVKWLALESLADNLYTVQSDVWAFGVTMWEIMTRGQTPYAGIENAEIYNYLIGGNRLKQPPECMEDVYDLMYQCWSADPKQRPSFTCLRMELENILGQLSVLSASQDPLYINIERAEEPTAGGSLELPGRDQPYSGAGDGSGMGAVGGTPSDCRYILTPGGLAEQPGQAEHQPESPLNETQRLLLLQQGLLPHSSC

c1cncc(-c2cccc(Nc3nccc(NC4CCCCC4)n3)c2)c1 — remaining binding (binding; competition with immobilised ligand; 10 µM): 9.3%
Cc1cnn2ncc(-c3ccnc(N(C)C)n3)c2c1 — remaining binding (binding; 1 µM): 100%
COc1cnc(Nc2cccc(S(N)(=O)=O)c2)nc1N1CCN(c2ccccc2)C(=O)C1 — remaining binding (binding; competition with immobilised ligand; 1 µM): 100%
C[C@@H](c1cccc(C#N)c1)n1cc(Cl)cc(C(N)=O)c1=N — remaining binding (cell-free assay; competition with immobilised ligand; 1 µM): 68%
O=C(Nc1c[nH]nc1C(=O)NC1CCNCC1)c1cc(F)cc(F)c1 — remaining binding (binding; competition with immobilised ligand; 1 µM): 100%
N[C@H]1CCN(c2nccc(-c3cnn4ncccc34)n2)C1 — remaining binding (binding; 1 µM): 88%
C=CC(=O)N1CCC(C(=O)NCC(=O)N2CCN(c3nc(-c4cnc(N)nc4C(F)F)nc(N4CCOCC4)n3)CC2)CC1 — remaining binding (binding; competition with immobilised ligand; 1 µM): 100%
FC(F)(F)Oc1cccc(-c2cnc3ccc(-c4ccncc4)nn23)c1 — remaining binding (cell-free assay; competition with immobilised ligand; 5 µM): 83%
F[C@@H]1CCN(c2nccc(-c3cnn4ncccc34)n2)C1 — remaining binding (binding; 1 µM): 89%
CNCc1ccccc1-c1csc([C@H](C)Nc2nc(C)nc3cc(OC)c(OC)cc23)c1 — remaining binding (cell-free assay; competition with immobilised ligand; 1 µM): 100%
COc1ncc2cc3ccccc3nc2c1C#N — remaining binding (cell-free assay; competition with immobilised ligand; 5 µM): 96%
CN(C)c1nccc(-c2cnn3ncccc23)n1 — remaining binding (binding; 1 µM): 75%
O=c1nc(-c2ccccn2)sc2ccccc12 — remaining binding (cell-free assay; competition with immobilised ligand; 1 µM): 80%
O=C(c1ccc(Nc2ncc(Cl)c(-c3ccc(Cl)s3)n2)cc1)N1CCC(N2CCCC2)CC1 — remaining binding (binding; competition with immobilised ligand; 1 µM): 57%
CCc1ccccc1C(=O)Nc1n[nH]c2c(C)c(F)c(C3C(C#N)=C(C)N(C)C(C)=C3C#N)cc12 — remaining binding (cell-free assay; competition with immobilised ligand; 1 µM): 100%
O=C(c1ccc(Nc2nccc(-c3cc4ccccc4s3)n2)cc1)N1CCC(N2CCCC2)CC1 — remaining binding (binding; competition with immobilised ligand; 1 µM): 95%
CNC(=O)c1ccc(Nc2ncc(C(F)(F)F)c(NCc3nccnc3N(C)S(C)(=O)=O)n2)cc1 — remaining binding (cell-free assay; competition with immobilised ligand; 0.1 µM): 100%
Nc1ncc2c(n1)-c1c([nH]c3ccc(C#CC4CC4)cc13)CCCC2 — remaining binding (binding; competition with immobilised ligand; 1 µM): 100%
CN(c1nccc(-c2cnn3ncccc23)n1)C1CC1 — remaining binding (binding; 1 µM): 83%
COc1ccc2c(c1)O[C@@H](c1ccc(OC)c(OC)c1)C[C@H]2NC(=O)C1(c2ccc3c(c2)OC(F)(F)O3)CC1 — remaining binding (cell-free assay; competition with immobilised ligand; 1 µM): 97%
C[C@H]1CCN(c2nccc(-c3cnn4ncccc34)n2)C1 — remaining binding (binding; 1 µM): 100%
O=C(NCCCN1CCOCC1)c1ccc(Nc2ncc(Cl)c(-c3ccc(Cl)s3)n2)cc1 — remaining binding (binding; competition with immobilised ligand; 1 µM): 94%
